For one experiment, the system named is P388. In words: Cytotoxicity against mouse P388 cells. In kind it is functional.
In the next experiment the test system is Staphylococcus aureus. In words: Antimicrobial activity against Staphylococcus aureus up to 64 ug/mL by broth microdilution susceptibility assay. In kind it is functional, organism-based. The method, boiled down:
(§1)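 Broth microdilution susceptibility testing. Growth inhibition read-out is reported as the minimum inhibitory concentration, in μg/mL.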

For the next experiment, the system named is Streptococcus pneumoniae. In words: Antimicrobial activity against Streptococcus pneumoniae up to 64 ug/mL by broth microdilution susceptibility assay. The class given is functional, organism-based. Put shortly:
as §1

In experiment [1] the test system is Enterococcus faecalis. The experiment is described as follows: Antimicrobial activity against Enterococcus faecalis up to 64 ug/mL by broth microdilution susceptibility assay. The class given is functional, organism-based. Put shortly:
as §1

Experiment [2] deals with Micrococcus luteus. The experiment is described as follows: Antimicrobial activity against Micrococcus luteus up to 64 ug/mL by broth microdilution susceptibility assay. The class given is functional, organism-based. The method, boiled down:
as §1

A further experiment relates to Enterobacter cloacae. The experiment is described as follows: Antimicrobial activity against Enterobacter cloacae up to 64 ug/mL by broth microdilution susceptibility assay. The class given is functional, organism-based. Put shortly: as §1
A further experiment concerns Escherichia coli. The experiment is described as follows: Antimicrobial activity against Escherichia coli up to 64 ug/mL by broth microdilution susceptibility assay. In kind it is functional, organism-based. The method, boiled down: as §1
Experiment [3] relates to Stenotrophomonas maltophilia. The experiment is described as follows: Antimicrobial activity against Stenotrophomonas maltophilia up to 64 ug/mL by broth microdilution susceptibility assay. The class given is functional, organism-based. Put shortly:
as §1

For another experiment, the system named is Neisseria gonorrhoeae. In words: Antimicrobial activity against Neisseria gonorrhoeae up to 64 ug/mL by broth microdilution susceptibility assay. The class given is functional, organism-based. The method, boiled down:
as §1

A further experiment deals with Cryptococcus neoformans. In words: Antimicrobial activity against Cryptococcus neoformans up to 64 ug/mL by broth microdilution susceptibility assay. The class given is functional, organism-based. The method, boiled down: as §1
Another experiment has as its system Candida albicans. The experiment is described as follows: Antimicrobial activity against Candida albicans up to 64 ug/mL by broth microdilution susceptibility assay. In kind it is functional, organism-based. Put shortly:
as §1

In experiment [4] the test system is Enterococcus faecalis. In words: Antimicrobial activity against Enterococcus faecalis by broth microdilution susceptibility assay. In kind it is functional. The method, boiled down:
(§2)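 Broth microdilution susceptibility testing; the value recorded is the minimum inhibitory concentration of growth, given in μg/mL, and sometimes reported as a range.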

Experiment [5] deals with Micrococcus luteus. The experiment is described as follows: Antimicrobial activity against Micrococcus luteus by broth microdilution susceptibility assay. The class given is functional. The method, boiled down:
as §2

Structures are written as SMILES. Values after ≈ are worked out from the molar mass of the structure shown. Active and inactive are the calls of the source. No cut-off for these calls is given here.

Take `COC(=O)c1cc(O)cc(OC)c1Oc1cc(C)cc(O)c1C(=O)OC`: the result with P388, with Staphylococcus aureus, in the experiment with Streptococcus pneumoniae, in the experiment on Enterococcus faecalis [1], in the experiment on Micrococcus luteus [2] and in the experiment with Enterobacter cloacae was inactive. In addition, the result (with Escherichia coli; in [3]; in the experiment with Neisseria gonorrhoeae; in the experiment with Cryptococcus neoformans; with Candida albicans) was inactive.
Regarding `COc1c(OC)c2oc(=O)c3cc(O)c(OC)c4oc(=O)c(c1O)c2c43`, the outcome in the experiment with P388, with Staphylococcus aureus, with Streptococcus pneumoniae, in the experiment on Enterococcus faecalis [1], in the experiment on Micrococcus luteus [2] and with Enterobacter cloacae was inactive. The outcome (in the experiment with Escherichia coli; in experiment [3]; in the experiment with Neisseria gonorrhoeae; in the experiment with Cryptococcus neoformans; with Candida albicans) was inactive.
Turning to `COC(=O)[C@]12Oc3ccc(-c4ccc5c(c4O)C(=O)C4=C(O)C[C@@H](C)[C@H](O)[C@@]4(C(=O)OC)O5)c(O)c3C(=O)C1=C(O)C[C@@H](C)[C@@H]2O` [SECALONIC ACID A], the minimal inhibitory concentration (MIC) in the experiment with Enterococcus faecalis [4] was determined as 32 µg/mL (≈ 50.1 µM); in the experiment on Micrococcus luteus [5], 4 µg/mL (≈ 6.26 µM). In addition, the EC50 with P388 (read-out: ED50 (the source's name)) is 3.5 µg/mL (≈ 5.48 µM).
For `CC[C@H](/C=C/[C@@H](C)[C@H]1CC[C@H]2[C@@H]3CC=C4C[C@@H](O)CC[C@]4(C)[C@H]3CC[C@]12C)C(C)C`, in the experiment on P388, the result was inactive.
In the case of `COc1cc(C)c(C(=O)Oc2cc(C)c(C(=O)O)c(OC)c2)c(O)c1`, the outcome in the experiment on P388, with Staphylococcus aureus, with Streptococcus pneumoniae, in the experiment on Enterococcus faecalis [1], with Micrococcus luteus [2] and in the experiment on Enterobacter cloacae was inactive. In addition, the outcome (with Escherichia coli; in experiment [3]; in the experiment with Neisseria gonorrhoeae; with Cryptococcus neoformans; in the experiment with Candida albicans) was inactive.
Regarding `CCCCCc1cc2cc(OC)cc(O)c2c(=O)[nH]1`, the result with P388, in the experiment with Staphylococcus aureus, with Streptococcus pneumoniae, in the experiment on Enterococcus faecalis [1], in the experiment with Micrococcus luteus [2] and in the experiment on Enterobacter cloacae was inactive. The outcome (with Escherichia coli; in [3]; in the experiment on Neisseria gonorrhoeae; with Cryptococcus neoformans; in the experiment on Candida albicans) was inactive.
`COc1cc(C)c2c(=O)c3c(O)cc(OC)cc3oc2c1`: the result in the experiment with P388, with Staphylococcus aureus, with Streptococcus pneumoniae, with Enterococcus faecalis [1], in the experiment with Micrococcus luteus [2] and with Enterobacter cloacae was inactive. Further, the result (in the experiment on Escherichia coli; in [3]; with Neisseria gonorrhoeae; in the experiment on Cryptococcus neoformans; with Candida albicans) was inactive.

The values above are taken from ChEMBL document CHEMBL1146567, “Isolation and structure of ruprechstyril from Ruprechtia tangarana” (2003).
